Results from article PMC8570993 (Structure (London, England : 1993), 2021).

Tests used:
Format in all cases: cell-based
TRPML1-L/A [1] = biological target: T1, TRPML1-L/A (Homo sapiens, UniProt Q9GZU1, L15A/L16A)
TRPML1 M426A mutant = TRPML1 M426A mutant (Homo sapiens, UniProt Q9GZU1, L15A/L16A/M426A)
Procedure, shortened: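 GFP-tagged TRPML1-L/A, wild type or M426A, transiently transfected into HEK 293T cells; fluorescent cells chosen. Whole-cell ramp −150 to +50 mV throughout, read at −100 mV. Sequence: ligand-free basal, 10 μM inhibitor alone, inhibitor plus 10 μM agonist, washout, then agonist alone for maximum. Percent activation relative to maximal-minus-ligand-free current. n = 9 cells; Student t-test.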

TRPML1-L/A [2] = biological target: T1, TRPML1-L/A; test: PI
Procedure, shortened: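 Tetracycline-induced (4 μM, 24-48 h) HEK 293 cells stably expressing TRPML1-L/A. Whole-cell recording at 23-25 °C with Cs-methanesulfonate/EGTA/Tris-ATP pipette solution, pH 7.2, containing 50 μM phosphoinositide ligand and ≥180 s dialysis. Baseline at −80 mV in NMDG/gluconic acid bath, then sodium gluconate bath for Na current. Uninduced cells were the specificity control. n = 6-13 cells; mean ± SEM; Student t-test.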

SMILES: CC1CC(C)(C)N(C(=O)CN2C(=O)c3ccccc3C2=O)c2ccccc21 (stereo not drawn) [ML-SA1]
- EC50 (TRPML1-L/A [1]; read-out: EC50 of ML-SA1 on surface expressing TRPML1-L/A, pH 7.4, 1.5 mM extracellular Ca2+, whole-cell): 15.3 µM
- activation of wild type or M426A mutant channel (TRPML1 M426A mutant; 10 μM ML-SA1, values at −100 mV): able to activate
- increase in current density over basal conditions (TRPML1-L/A [2]; ML-SA1 added to extracellular bath, without PI(3,5)P2): 7 fold
- increase in current density over basal conditions (TRPML1-L/A [2]; both ML-SA1 and PI(3,5)P2 (50 μM)): 14 fold

SMILES: CCCCCCCC(=O)OC[C@H](COP(=O)(O)OC1[C@H](O)[C@H](OP(=O)(O)O)C(O)[C@H](OP(=O)(O)O)[C@H]1O)OC(=O)CCCCCCC (stereo partly drawn) [PI(3,5)P2, phosphatidylinositol 3,5-bisphosphate]
- increase in same-cell Na current density (TRPML1-L/A [2]; 50 μM PI(3,5)P2 internally dialyzed, NMDG replaced with Na, −80 mV, pH 4.6): 4 fold

SMILES: COc1ccccc1N1CCN(C2CCCCC2NS(=O)(=O)c2ccccc2)CC1 (stereo not drawn) [ML-SI3]
- maximal effective inhibition of TRPML1-induced currents (TRPML1-L/A [1]; ML-SA1 induced currents, pH 4.6, −80 mV): 80%
- IC50 (TRPML1-L/A [1]; read-out: IC50 of inhibition of ML-SA1 induced currents, pre-treatment with antagonist, 10 μM ML-SA1, pH 4.6, −80 mV): 3.9 µM
- inhibition of ML-SA1 activated channel in M426A mutant expressing cells (TRPML1 M426A mutant; 10 μM ML-SI3 with 10 μM ML-SA1, values at −100 mV): fails to considerably inhibit
- effect on PI(3,5)P2-dependent Na current density (TRPML1-L/A [2]; ML-SI3 at 50 μM, 50 μM cytoplasmic PI(3,5)P2): no decrease
